The subject of assay [1] is A-431. The experiment in a line: Anticancer activity against human A431 cells assessed as reduction in cell viability measured after 72 hrs by MTT assay. Format: functional, cell-based. To be noted: A-431, 72 h. In general terms: Tetrazolium assays rely on reduction of a dye to a coloured formazan, in cell work by metabolically active cells.
The test system of assay [2] is HepG2. Briefly: Anticancer activity against human HepG2 cells assessed as reduction in cell viability measured after 72 hrs by MTT assay. Format: functional, cell-based. To be noted: HepG2, 72 h.
Assay [3] relates to PC-3. Briefly: Induction of apoptosis in human PC3 cells assessed as down-regulation of BCL-xL expression measured after 72 hrs by Western blot analysis. Format: functional, cell-based. In a few lines: (§1)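 Western blot: PC-3 seeded 1.25 × 10^5/well, exposed to 0.1–10 μM for 72 h. Lysed in 2× SDS buffer and sonicated; 20–25 μg protein run on 12% SDS gel, transferred to PVDF, blocked in 5% BSA/TBST. Primary antibodies overnight, secondary 1 h; ECL detection, β-actin loading control.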
Background: A western blot detects proteins with antibodies after separation by electrophoresis.

Assay [4] concerns PC-3. Briefly: Induction of cell death in human PC3 cells at 3 uM measured after 72 hrs by propidium iodide staining based flow cytometry analysis (reference value: 0.5 %). It is filed as functional. In a few lines: (§2)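 PC-3 cells in six-well plates exposed to 3 or 10 μM for 72 h, 0.1% DMSO vehicle as control; cells harvested, PBS-washed, stained with propidium iodide (5 μg/mL) 20 min at 4 °C; percentage dead cells read by flow cytometry; t-test against vehicle.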
On the technique in general: Flow cytometry measures light scatter and fluorescence of single cells or particles in a stream.

Assay [5] has as its system PC-3. The experiment in a line: Antiproliferative activity against human PC3 cells assessed as reduction in cell viability at 1 to 10 uM incubated for 72 hrs by MTT assay. It is filed as functional, cell-based.
For assay [6], the system named is PC-3. Briefly: Downregulation of PCNA mRNA expression in human PC3 cells at 3 to 10 uM measured after 72 hrs by TRIzol dye based RT-PCR analysis. Format: functional, cell-based. A digest of the protocol: (§3)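 PC-3 (1.25 × 10^5/well) treated 72 h with 3 or 10 μM. Total RNA extracted with TRIzol; cDNA made from 2 μg RNA. SYBR qPCR: 95 °C 10 min, then 40 cycles of 95 °C/60 °C. Expression normalised to GAPDH by 2^-ΔΔCt; three experiments.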

For assay [7], the system named is PC-3. The experiment in a line: Antimetastatic activity against human PC3 cells assessed as inhibition of MMP-9 at 3 to 10 uM measured after 48 hrs by gelatin zymography. Format: functional, cell-based. A digest of the protocol: (§4)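 PC-3 monolayers scratched, then treated with 3 or 10 μM for 48 h in serum-containing medium, then 24 h in serum-free medium. Conditioned medium run non-reduced on 7.5% SDS-PAGE containing gelatin 4 mg/mL. Gel washed in 2.5% Triton X-100, incubated 24 h at 37 °C in Tris pH 7.5 with CaCl2/ZnCl2, Coomassie stained; lysis seen as clear bands.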

The subject of assay [8] is PC-3. Briefly: Induction of cell death in human PC3 cells at 10 uM measured after 72 hrs by propidium iodide staining based flow cytometry analysis (reference value: 0.5 %). Format: functional. In a few lines: as §2
For assay [9], the system named is PC-3. Briefly: Downregulation of Pin1 expression in human PC3 cells at 3 to 10 uM measured after 72 hrs by Western blot analysis. Format: functional, cell-based. In a few lines:
as §1

In assay [10] the test system is PC-3. The experiment in a line: Antimetastatic activity against human PC3 cells assessed as inhibition of MMP-2 at 3 to 10 uM measured after 48 hrs by gelatin zymography. Format: functional, cell-based. In a few lines: as §4
In assay [11] the test system is PC-3. Briefly: Downregulation of BCL-xL mRNA expression in human PC3 cells at 3 to 10 uM measured after 72 hrs by TRIzol dye based RT-PCR analysis. It is filed as functional, cell-based. A digest of the protocol: as §3
In assay [12] the test system is PC-3. The experiment in a line: Upregulation of NOXA mRNA expression in human PC3 cells at 3 to 10 uM measured after 72 hrs by TRIzol dye based RT-PCR analysis. It is filed as functional, cell-based. A digest of the protocol: (§5)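 PC-3 cells (1.25×10^5 per well) treated 72 h at 3 or 10 μM; total RNA by TRIzol, cDNA from 2 μg; SYBR real-time PCR, 95 °C 10 min then 40 cycles 95 °C 15 s/60 °C; Ct normalised to GAPDH, relative expression by 2^-ΔΔCt; three experiments.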

The test system of assay [13] is PC-3. The experiment in a line: Upregulation of p21 mRNA expression in human PC3 cells at 3 to 10 uM measured after 72 hrs by TRIzol dye based RT-PCR analysis. It is filed as functional, cell-based. A digest of the protocol: as §5
The subject of assay [14] is LNCaP. Briefly: Anticancer activity against human LNCAP cells assessed as cell viability measured after 72 hrs by MTT assay (reference value: 100 +/- 5.0 %). Format: functional. The arrangement: concentration or dose not given beside the values.
In assay [15] the test system is PC-3. Briefly: Downregulation of Pin1 in human PC3 cells harboring siRNA measured after 72 hrs by Western blot analysis. Format: functional, cell-based. A digest of the protocol:
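PC-3 cells (1.5 × 10^5/well) transfected with Pin1 siRNA (25 nM) using Lipofectamine RNAiMAX in Opti-MEM, alone or with test agent, for 72 h. Pin1 assessed by western blot with β-actin loading control.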

For assay [16], the system named is PC-3. The experiment in a line: Induction of reactive oxygen species generation in human PC3 cells assessed as increase in intracellular ROS level at 3 to 10 uM incubated for 3 hrs by CM-H2DCFDA staining based fluorescence microscopy analysis. It is filed as functional, cell-based. In a few lines:
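Approx. 1×10^5 PC-3 cells per well treated 3 h at 3 or 10 μM; medium replaced with 10 μM CM-H2DCFDA for 30 min in dark at 37 °C, nuclei counterstained Hoechst 33342 (1 μg/mL) 15 min at room temperature; fluorescence microscopy, percentage ROS-producing cells scored versus vehicle.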

In assay [17] the test system is A-431. The experiment in a line: Anticancer activity against human A431 cells assessed as cell viability measured after 72 hrs by MTT assay (reference value: 100 +/- 11.7 %). The arrangement: concentration or dose not given beside the values. Format: functional.
The subject of assay [18] is HeLa. The experiment in a line: Anticancer activity against human HeLa cells assessed as cell viability measured after 72 hrs by MTT assay (reference value: 100 +/- 11.5 %). It is filed as functional. Further details: concentration or dose not given beside the values.
Assay [19] concerns PC-3. Briefly: Cytotoxicity against human PC3 cells assessed as reduction in cell viability at 3 to 10 uM pretreated with NAC for 2 hrs followed by compound addition and measured after 72 hrs by MTT assay. It is filed as functional, cell-based. A digest of the protocol: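 PC-3 cells in 96-well plates pretreated 2 h with N-acetyl cysteine (20 μM), then exposed to 3 or 10 μM test agent for 72 h. Viability read by MTT as in the standard protocol, absorbance 570 nm, relative to DMSO control. Three separate experiments.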

Assay [20] has as its system MDA-MB-231. Briefly: Anticancer activity against human MDA-MB-231 cells assessed as cell viability measured after 72 hrs by MTT assay (reference value: 100 +/- 20.0 %). Format: functional. Further details: concentration or dose not given beside the values.
Assay [21] deals with PC-3. Briefly: Induction of apoptosis in human PC3 cells assessed as upregulation of Bax expression measured after 72 hrs by Western blot analysis. Format: functional, cell-based. A digest of the protocol:
as §1

In assay [22] the test system is PC-3. Briefly: Cell cycle arrest in human PC3 cells assessed as accumulation at G2/M phase at 3 uM measured after 48 hrs by RNase/propidium iodide staining based flow cytometry analysis (reference value: 34.95 %). It is filed as functional.
The test system of assay [23] is PC-3. Briefly: Anticancer activity against human PC3 cells assessed as cell viability measured after 72 hrs by MTT assay (reference value: 100 +/- 18.8 %). Format: functional. Further details: concentration or dose not given beside the values.

Active and inactive are the calls of the source. No cut-off for these calls is given here.

Broadly, the IC50 is the concentration needed to halve the response being measured. On to `COC(=O)Cc1ccc(S[C@@H]2O[C@@H]3O[C@@]4(C)CC[C@H]5[C@H](C)CC[C@@H]([C@H]2C)[C@@]35OO4)cc1`, for which the values for the half-maximal inhibitory concentration (IC50) in assay [1] and in [2] were 13.3 µM and 6.08 µM, respectively. The Activity entry was “Dose-dependent effect” in assay [3]; 26.3% in assay [4]; 28.9% in assay [8]; 38% in [14]; 35% in assay [17]; 43% in assay [18]. Besides, the Activity in [20] was 45%; in assay [21] it was “Dose-dependent effect”; in assay [22] it was 32.24%; in assay [23], 28%. Moreover, the outcome in [5], in [6], in assay [9], in assay [11], in [12] and in assay [13] was Active. The result in [15] and in assay [16] was Active. For the same compound, the inhibition result in assay [7] and in assay [10] was “Dose-dependent effect” in each case. Further, the outcome in assay [19] was inactive.

For the origin of these results see ChEMBL document CHEMBL4359825, “Synthesis of novel S-linked dihydroartemisinin derivatives and evaluation of their anticancer activity” (Eur J Med Chem, 2019).
